Measured values from ChEMBL document CHEMBL1806387, “Discovery of 1,2,4-thiadiazolidine-3,5-dione analogs that exhibit unusual and selective rapid cell death kinetics against acute myelogenous leukemia cells in culture” (Bioorg Med Chem Lett, 2011).
The source made the active and inactive calls. The calls are words filed in the database; no cut-off is given here.

Legend:
[1] = system: MV4-11; experiment: Cytotoxicity against human MV411 cells after 24 hrs by Annexin V-Fluorescein isothiocyanate and 7-aminoactinomycin D staining; format: functional; conditions: MV4-11, 24 h, read-out: LD50 (the source's name)
Procedure, shortened: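 MV4-11 human AML cells (ATCC) seeded at 300,000 cells/mL in IMDM with 10% FBS. Cells exposed to at least 4 concentrations for 24 hours. Stained with Annexin V-FITC and 7-AAD, then run on flow cytometry (BD LSRII) 15 minutes later. Viable cells gated as Annexin V-negative/7-AAD-negative and expressed as percent of untreated control.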

[2] = Cytotoxicity against human hematopoietic stem cells assessed as reduction of cell viability after 24 hrs by Annexin V-Fluorescein isothiocyanate and 7-aminoactinomycin D staining; format: cell-based
[3] = system: MV4-11; experiment: Cytotoxicity against human MV411 cells assessed as reduction of cell viability at 20 uM after 30 mins by Annexin V-Fluorescein isothiocyanate and 7-aminoactinomycin D staining; format: functional
Procedure, shortened: (§1)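 MV4-11 cells (ATCC) seeded at 300,000 cells/mL in IMDM with 10% FBS and exposed to compound for the stated time in time-course runs. Cells stained with Annexin V-FITC plus 7-AAD and read by flow cytometry 15 minutes later. Viability is the Annexin V-negative/7-AAD-negative fraction, expressed relative to untreated control.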

[4] = system: MV4-11; experiment: Cytotoxicity against human MV411 cells assessed as reduction of cell viability at 5 uM after 24 hrs by Annexin V-Fluorescein isothiocyanate and 7-aminoactinomycin D staining; format: functional, cell-based; procedure, shortened: as §1
[5] = system: MV4-11; experiment: Cytotoxicity against human MV411 cells assessed as reduction of cell viability at 10 uM after 24 hrs by Annexin V-Fluorescein isothiocyanate and 7-aminoactinomycin D staining; format: functional, cell-based; procedure, shortened: as §1
[6] = system: MV4-11; experiment: Cytotoxicity against human MV411 cells assessed as reduction of cell viability at 20 uM after 2 hrs by Annexin V-Fluorescein isothiocyanate and 7-aminoactinomycin D staining; format: functional, cell-based; procedure, shortened: as §1
[7] = system: MV4-11; experiment: Cytotoxicity against human MV411 cells assessed as reduction of cell viability at 5 uM after 1 to 2 hrs by Annexin V-Fluorescein isothiocyanate and 7-aminoactinomycin D staining; format: functional, cell-based; procedure, shortened: as §1
[8] = system: MV4-11; experiment: Cytotoxicity against human MV411 cells assessed as reduction of cell viability at 10 uM after 30 mins by Annexin V-Fluorescein isothiocyanate and 7-aminoactinomycin D staining; format: functional, cell-based; procedure, shortened: as §1
[9] = system: MV4-11; experiment: Cytotoxicity against human MV411 cells assessed as reduction of cell viability at 10 uM after 2 hrs by Annexin V-Fluorescein isothiocyanate and 7-aminoactinomycin D staining; format: functional, cell-based; procedure, shortened: as §1
[10] = system: MV4-11; experiment: Cytotoxicity against human MV411 cells assessed as reduction of cell viability at 5 uM after 30 mins by Annexin V-Fluorescein isothiocyanate and 7-aminoactinomycin D staining; format: functional; procedure, shortened: as §1

Row | SMILES | CC50 [1] [µM] | Activity [2] | further results
1 | CCn1sc(=O)n(Cc2ccccc2)c1=O [KRM-7777] | 9.21 | Non-toxic | –
2 | C=CCn1sc(=O)n(Cc2ccccc2)c1=O | 9.2 | Non-toxic | Activity [3]: 50%; Activity [4]: inactive; Activity [5]: Active; Activity [6]: Active
3 | Cl.NCc1cccc(Cn2c(=O)sn(CCCl)c2=O)c1 | 4.4 | Non-toxic | –
4 | CCn1sc(=O)n(Cc2ccc(CN)cc2)c1=O.Cl | 15.5 | Non-toxic | –
5 | C=CCn1sc(=O)n(Cc2ccc(CN)cc2)c1=O.Cl | 6.7 | Non-toxic | –
6 | Cl.NCc1ccc(Cn2c(=O)sn(CCCl)c2=O)cc1 | 3.01 | Non-toxic | –
7 | O=c1sn(CCCl)c(=O)n1Cc1ccccc1 | 2.03 | Non-toxic | Activity [7]: Active; Activity [8]: Active
8 | Cn1sc(=O)n(Cc2ccccc2)c1=O | 4.01 | Non-toxic | Activity [6]: Active
9 | Cl.NCc1ccc(Cn2c(=O)sn(CCBr)c2=O)cc1 | 4.51 | Non-toxic | –
10 | CCCn1sc(=O)n(Cc2ccccc2)c1=O | 11.6 | Non-toxic | –
11 | O=c1sn(CCBr)c(=O)n1Cc1ccccc1 | 3.5 | Non-toxic | Activity [9]: Active; Activity [10]: 50%
12 | O=C([O-])c1ccc(Cn2c(=O)sn(CCCl)c2=O)cc1.[Na+] | > 20 | Non-toxic | –
